5HT1E ag – agonists of human 5-HT1E serotonin receptor. activation, % at 6 µM. CHO 5-HT1E Ga15 NFAT-bla reporter, FRET; 0% DMSO wells, 100% control agonist wells. AID 574. hit rate 0.69% among 65,000;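 active = activation above a set limit, the screen-wide mean activation plus 3 SD, cut at about 8.5% in these data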;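 also: 100% = positive control agonist at 1 µM giving full maximal response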
S1P1 ag pot – activates or potentiates agonism at human S1P1 receptor | S1P1 CRE-bla cells, forskolin, beta-lactamase FRET, potentiator mode; S1P1 agonist co-added at EC20, 2 nM; 100% = saturating reference agonist, 0% = basal | hit rate 0.57% among 56,000 | P21453 | activation, % at 9.5 µM;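 active = activation above a cutoff set at the mean activation of all tested compounds plus 3 SD, cut at about 54% in these data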;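 also: forskolin at 4 µM as EC80 and the EC20 agonist is SEW2871; 100% = SEW2871 at its EC100 plus forskolin at EC80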
5HT1a antag – 5-HT1a (human) receptor antagonism; P08908; CHO 5-HT1a Ga15 NFAT-bla reporter, antagonist mode; inhibition, % at 10 µM; hit rate 0.68% among 62,000; AID 612;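 active = inhibition above the mean of all tested compounds plus 3 SD, cut at about 43% in these data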;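 also: receptor stimulated by 5-CT agonist at 100 nM near EC80; beta-lactamase reporter measured by ratiometric fluorescence of a cleavable substrate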
Target sequence (P08908 whole entry, looked up): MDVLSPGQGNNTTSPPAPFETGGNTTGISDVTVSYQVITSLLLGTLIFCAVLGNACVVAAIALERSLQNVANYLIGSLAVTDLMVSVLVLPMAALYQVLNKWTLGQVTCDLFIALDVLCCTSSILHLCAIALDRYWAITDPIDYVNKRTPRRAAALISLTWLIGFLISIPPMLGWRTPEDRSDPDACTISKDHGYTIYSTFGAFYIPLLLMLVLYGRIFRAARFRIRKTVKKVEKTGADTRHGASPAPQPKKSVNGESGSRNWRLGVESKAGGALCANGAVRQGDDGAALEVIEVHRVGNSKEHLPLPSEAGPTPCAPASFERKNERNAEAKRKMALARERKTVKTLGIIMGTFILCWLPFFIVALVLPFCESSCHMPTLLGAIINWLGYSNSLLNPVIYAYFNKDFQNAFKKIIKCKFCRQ
5HT1a ag – activates the human 5-HT1a serotonin receptor; activation, % at 10 µM; CHO 5-HT1a Ga15 NFAT-bla reporter, FRET ratio; 0% basal, 100% maximal reference agonist; P08908; hit rate 0.56% among 65,000;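 active = activation above the screen-wide mean activation plus 3 SD, cut at about 19% in these data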;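 also: 0% = DMSO wells and 100% = 5-CT at EC100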
S1P3 ag – S1P3 (human) receptor agonism; Q99500; S1P3 NFAT-BLA reporter cells, FRET ratio; relative to 1 µM S1P, basal subtracted; activation, % at 4.5 µM; hit rate 0.1% among 60,000;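 active = activation above the screen-wide mean plus 3 SD, cut at about 4.5% in these data, passing the limit was not always enough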
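Assay system: stable CHO line with human S1P3, Gα16, NFAT-BLA reporter; Detection: FRET β-lactamase substrate fluorescence, excitation 405 nm, 460/535 nm emission ratio, background-subtracted; Read-out: percent activation versus median 1 µM S1P response, basal-subtracted, per plate; Incubation: cells plated overnight, compound 4 h 37 °C, substrate 2 h RT.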
HTR1E antagonist – antagonists of human 5-HT1E serotonin receptor | P28566 | CHO 5-HT1E Ga15 NFAT-bla reporter, FRET, antagonist | inhibition, % at 6 µM | hit rate 0.99% among 65,000 | AID 571;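 active = inhibition above a set limit, the mean inhibition across every tested compound plus 3 SD, cut at about 29% in these data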;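 also: signal is the 460 over 535 nm emission ratio of beta-lactamase substrate; 0% = agonist plus DMSO wells and 100% = wells without agonist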
* = called active by the depositor; · = not tested or not shown. Only some compounds are listed: those with a hit (about 3% of all), similar ones and a draw of the others.

SMILES | 5HT1E ag | S1P1 ag pot | 5HT1a antag | 5HT1a ag | S1P3 ag | HTR1E antagonist
Cc1sc2ncnc(SCC(=O)c3cccs3)c2c1C | 0 | 34 | 2 | -2 | -1 | 3
COc1cccc(-c2nc(CS(=O)CC(=O)NCc3ccccc3Cl)c(C)o2)c1 (stereo unspecified) | 0 | 9 | 10 | -3 | 0 | 2
CCCCP(=O)(CCCC)c1ccccc1C(=O)O | -1 | -8 | 7 | 252* | 0 | 4
COc1cc2c(C(=O)NCCCN3CCN(c4cccc(Cl)c4)CC3)cn(C)c(=O)c2cc1OC | 16* | · | 5 | 12 | · | 12
COc1cc(C)c(S(=O)(=O)N2CCOCC2)cc1C(C)C | 0 | -37 | 3 | -2 | -1 | 1
O=C(NC1=NC2CCCCC2N1)c1ccccc1 (stereo unspecified) | 0 | -3 | -2 | -1 | -2 | 7
CC(=O)C(Sc1nc(-c2ccc(F)cc2)nc2c1c(=O)n(C)c(=O)n2C)C(C)=O | -1 | 7 | 6 | 2 | 0 | 97*
CC1CN(c2nnnn2-c2ccccc2)CC(C)O1 (stereo unspecified) | 54* | -20 | -6 | -1 | -1 | -7
CN(C)c1ccc(C2C=C(c3ccc(Cl)cc3OC(F)F)Nc3ncnn32)cc1 (stereo unspecified) | 5 | -33 | 2 | 28* | 1 | 24
FC(F)(F)c1ccc(N2CCN(c3cc(-c4ccccc4)nc4ncnn34)CC2)nc1 | 0 | 108* | -17 | 0 | -1 | 4
Cc1ccccc1C(=O)c1ccc2c(c1)n(C)c(=O)n2C | 0 | -25 | · | -1 | -5 | -10
COc1ccc(Nc2nc3c(c(=O)n(C)c(=O)n3C)n2CCO)cc1 | 3 | -21 | -7 | -4 | 0 | -10
Cc1onc(-c2ccccc2)c1C(=O)Nc1cc(C(F)(F)F)ccc1N1CCOCC1 | 0 | 6 | 26 | -4 | -1 | 41*
O=C(CS(=O)(=O)Cc1ccccc1)N1CCN(c2cccc(C(F)(F)F)c2)CC1 | 5 | -5 | -4 | -2 | -1 | -11
Cc1nnc(SCC(=O)Nc2sccc2C(N)=O)n1Cc1ccccc1 | 1 | -2 | -9 | -1 | 1 | -4
COc1cc(C2C(C#N)=C(N)Oc3cc(N)ccc32)cc(OC)c1OC (stereo unspecified) | 0 | -14 | · | 1 | -4 | 57*
Cc1cc(C2C(=O)CC(=O)CC2c2ccccc2)on1 (stereo unspecified) | 12* | -3 | 7 | -1 | 0 | 6
C=CCn1c(N)c(C(=O)OC(C)(C)C)c2nc3ccccc3nc21 | 2 | -18 | · | 4 | -2 | 12
C=CCn1c(C)nc2c(c1=O)c1nc3ccccc3nc1n2-c1ccc(C)cc1 | 1 | · | -20 | 4 | · | -7
Cc1cc(NC(=O)CSc2cn(C)c3ccccc23)no1 | 0 | -23 | 21 | -4 | -1 | 1
CC(NC(=O)NCc1cccnc1)(C(F)(F)F)C(F)(F)F | 0 | -2 | · | 3 | -2 | -70
CN=c1oc2ccc(Cl)cc2cc1C(N)=O | 9.8* | -9 | 15 | -2 | -1 | -1
O=S(=O)(NCc1cn2ccsc2n1)c1cccs1 | 0 | -36 | 2 | -5 | 0 | 0
O=C(Cc1cccs1)Nc1nc2ccccc2s1 | 1 | 5 | 18 | 64* | -1 | -8
CSc1ccc2nnc(-c3cccc(F)c3)n2n1 | 0 | -20 | -6 | 20* | 1 | 6
SMILES | 5HT1E ag | S1P1 ag pot | 5HT1a antag | 5HT1a ag | S1P3 ag | HTR1E antagonist
CC1CCCCC1NC(=O)CN1CCC(O)(c2ccc(F)cc2)CC1 (stereo unspecified) | -1 | 6 | 8 | -1 | -1 | 10
Cc1nc(NCCNC(=O)c2ccco2)c2c(C)c(C)sc2n1 | 0 | 5 | -4 | -1 | -1 | 32*
CCN(CC)S(=O)(=O)c1ccc(C2CNC(=O)C2)cc1 (stereo unspecified) | -2 | -1 | 8 | -1 | -1 | 3
Cc1cccc2cc(CN(Cc3nnnn3C3CCCC3)C3CCCCC3)c(=O)[nH]c12 | 1 | -14 | -2 | 0 | 0 | 33*
Cc1cccc2cc(CN(Cc3nnnn3Cc3ccco3)C3CCCC3)c3nnnn3c12 | 0 | -13 | -1 | 0 | -1 | 4
COc1ccc2[nH]c(C)c(CCN3C(=O)OC(C)(C)C3(C)O)c2c1 (stereo unspecified) | 0 | -8 | -1 | -1 | 0 | 1
CCc1oc2ccccc2c1C(=O)c1cc(Br)c(O)c(Br)c1 | -1 | 68* | · | -1 | -2 | -2
COc1cccc(-n2c(SCC(=O)Nc3cc(C)on3)nc3c([nH]c4ccccc43)c2=O)c1 | 0 | -59 | 28 | 0 | 0 | 32*
c1ccc(-c2ccc(-c3nc(-c4cccnc4)no3)cc2)cc1 | -1 | 82* | -40 | -3 | -1 | 0

Compound activity (PubChem BioAssay)
